These results are taken from ChEMBL document CHEMBL1146122, “Neuropeptide Y (NPY) Y4 receptor selective agonists based on NPY(32-36): development of an anorectic Y4 receptor selective agonist with picomolar affinity” (J Med Chem, 2006).

For test [1], the species on record is Homo sapiens. Briefly: Selectivity for human NPY4 over NPY1 receptor.
For test [2], the species on record is Homo sapiens. Briefly: Selectivity for human NPY4 over NPY2 receptor.
Test [3] is described as follows: Selectivity for human NPY4 over rat-human hybrid NPY5 receptor.
Test [4] concerns the target T1, Neuropeptide Y receptor type 1 (Homo sapiens) (UniProt P25929).
T1 sequence (whole entry): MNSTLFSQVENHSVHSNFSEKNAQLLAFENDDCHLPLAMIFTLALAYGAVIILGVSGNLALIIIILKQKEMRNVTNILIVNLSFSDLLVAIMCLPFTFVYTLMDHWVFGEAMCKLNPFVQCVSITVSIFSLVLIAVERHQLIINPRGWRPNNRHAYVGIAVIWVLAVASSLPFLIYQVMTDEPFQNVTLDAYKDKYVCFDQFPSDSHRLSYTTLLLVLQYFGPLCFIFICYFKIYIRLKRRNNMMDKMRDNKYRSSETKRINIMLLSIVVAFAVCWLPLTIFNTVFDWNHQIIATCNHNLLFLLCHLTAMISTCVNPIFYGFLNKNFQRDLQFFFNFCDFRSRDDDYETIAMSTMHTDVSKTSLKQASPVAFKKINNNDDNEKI
Put plainly: Antagonist activity against human NPY1 receptor in CHO cells by inhibition of forskolin-stimulated cAMP synthesis. The test is classed as functional, cell-based.

In test [5] the target is T2, Neuropeptide Y receptor type 4 (Homo sapiens, UniProt P50391). Put plainly: Displacement of [125I]hPP from human NPY4 receptor expressed in CHO cells. Format: cell-based. Summed up:
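Y4 binding used membranes from CHO cells stably expressing cloned human Y4, with 125I-PP as radioligand. Competing peptides were tested over a range of concentrations in 50 mM HEPES pH 7.3, 0.1% BSA, 2.5 mM CaCl2 and 1 mM MgCl2 for 90 min at room temperature. Separation was by filtration and γ-counting. Nonspecific binding was taken with 1 µM PP. Duplicate points, three experiments, nonlinear regression.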
(In general: Displacement assays read how much labelled ligand stays bound in the presence of the test substance.)

Test [6] concerns the target T3, Neuropeptide Y receptor type 1 (Homo sapiens, UniProt P25929).
T3 sequence (P25929 whole entry): T1 sequence (whole entry)
Briefly: Displacement of […] from human NPY1 receptor expressed in CHO cells. The test is classed as cell-based. Summed up: (§1)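 Competition binding on membranes (5-10 µg protein) from CHO cells stably expressing human Y1, Y2 or rat-human hybrid Y5 receptors. Radioligand 0.2 nM 125I-PYY, incubated with a range of peptide concentrations in 50 mM HEPES pH 7.3, 0.1% BSA, 2.5 mM CaCl2 and 1 mM MgCl2 for 90 min at room temperature. Bound ligand separated on PEI-treated glass fibre filters, washed with PBS and γ-counted. 1 µM NPY defined nonspecific binding. Duplicate points, three experiments, nonlinear regression.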

Test [7] has as its target T4, Neuropeptide Y receptor type 2 (Homo sapiens, UniProt P49146).
T4 sequence (P49146 whole entry): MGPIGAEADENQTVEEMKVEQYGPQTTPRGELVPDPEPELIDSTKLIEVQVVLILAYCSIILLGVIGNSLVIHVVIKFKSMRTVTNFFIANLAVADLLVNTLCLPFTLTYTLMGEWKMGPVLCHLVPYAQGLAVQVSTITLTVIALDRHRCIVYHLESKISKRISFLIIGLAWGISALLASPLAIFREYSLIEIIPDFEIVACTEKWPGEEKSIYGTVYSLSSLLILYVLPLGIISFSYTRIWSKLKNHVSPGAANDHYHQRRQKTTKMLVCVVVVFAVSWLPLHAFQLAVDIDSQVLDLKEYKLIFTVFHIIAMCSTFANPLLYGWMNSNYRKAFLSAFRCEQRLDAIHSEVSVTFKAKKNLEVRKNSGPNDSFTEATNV
Briefly: Displacement of […] from human NPY2 receptor expressed in CHO cells. The test is classed as cell-based. In short, it runs like this:
as §1

A short description of test [8]: Displacement of […] from rat-human hybrid NPY5 receptor expressed in CHO cells. Format: cell-based. Summed up:
as §1

Test [9] concerns the target T2, Neuropeptide Y receptor type 4. Briefly: Agonist activity at human NPY4 receptor in CHO cells by inhibition of forskolin-stimulated cAMP synthesis.

Positions of bridges follow the written chain, without caps; N, C: chain ends. Non-standard residues stand in square brackets, D forms with d. Residues, ends and D or L forms follow the SMILES beside them. Chains are numbered I, II in the order given. Nva = CCC[C@H](N)C(=O)O

T2 sequence (P50391 whole entry): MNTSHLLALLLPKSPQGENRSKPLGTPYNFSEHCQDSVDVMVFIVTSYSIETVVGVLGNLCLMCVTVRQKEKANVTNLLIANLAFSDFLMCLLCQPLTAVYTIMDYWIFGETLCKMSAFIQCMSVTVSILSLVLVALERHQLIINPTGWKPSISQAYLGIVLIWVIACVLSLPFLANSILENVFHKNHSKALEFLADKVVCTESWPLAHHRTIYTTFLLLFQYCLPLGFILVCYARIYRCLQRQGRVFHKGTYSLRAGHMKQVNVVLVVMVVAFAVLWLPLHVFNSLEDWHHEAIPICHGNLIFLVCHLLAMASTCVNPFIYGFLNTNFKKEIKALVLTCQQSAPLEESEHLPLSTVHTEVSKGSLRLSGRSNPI

On to `CCC[C@H](NC(=O)[C@H](CCCN=C(N)N)NC(=O)[C@H](Cc1c[nH]c2ccccc12)NC(=O)[C@@H](N)CCCC[C@H](N)C(=O)N[C@@H](Cc1c[nH]c2ccccc12)C(=O)N[C@@H](CCCN=C(N)N)C(=O)N[C@@H](CCC)C(=O)N[C@@H](CCCN=C(N)N)C(=O)N[C@@H](Cc1ccc(O)cc1)C(N)=O)C(=O)N[C@@H](CCCN=C(N)N)C(=O)N[C@@H](Cc1ccc(O)cc1)C(N)=O` (stereo in doubt; 4B), for which the Selectivity ratio in the test listed under Homo sapiens [1] came to 40; in the test listed under Homo sapiens [2] it was 270; in test [3], 140.
The matching figures for `CCC[C@H](NC(=O)[C@H](CCCN=C(N)N)NC(=O)[C@H](Cc1c[nH]c2ccccc12)NC(=O)[C@@H](N)CCCC[C@H](N)C(=O)N[C@@H](Cc1c[nH]c2ccccc12)C(=O)N[C@@H](CCCN=C(N)N)C(=O)N[C@@H](CCC)C(=O)N[C@@H](CCCN=C(N)N)C(=O)N[C@@H](Cc1ccc(O)cc1)C(N)=O)C(=O)N[C@@H](CCCN=C(N)N)C(=O)N[C@@H](Cc1ccc(O)cc1)C(N)=O` (stereo in doubt; 4A) [listing 1 of 2 here]: 20, 100 and 30.
The matching figures for `CCC[C@H](NC(=O)[C@H](CCCN=C(N)N)NC(=O)[C@H](Cc1c[nH]c2ccccc12)NC(=O)[C@@H](N)CCC[C@H](N)C(=O)N[C@@H](Cc1c[nH]c2ccccc12)C(=O)N[C@@H](CCCN=C(N)N)C(=O)N[C@@H](CCC)C(=O)N[C@@H](CCCN=C(N)N)C(=O)N[C@@H](Cc1ccc(O)cc1)C(N)=O)C(=O)N[C@@H](CCCN=C(N)N)C(=O)N[C@@H](Cc1ccc(O)cc1)C(N)=O` (stereo in doubt; 2B) [listing 1 of 2 here]: 40, 60 and 550.
`CCC[C@H](NC(=O)[C@H](CCCN=C(N)N)NC(=O)[C@H](Cc1c[nH]c2ccccc12)NC(=O)[C@H](Cc1ccc(O)cc1)NC(=O)[C@H](CCCN=C(N)N)NC(=O)[C@H](CCC)NC(=O)[C@H](CCCN=C(N)N)NC(=O)[C@@H](N)Cc1c[nH]c2ccccc12)C(=O)N[C@@H](CCCN=C(N)N)C(=O)N[C@@H](Cc1ccc(O)cc1)C(N)=O` (H-WR[Nva]RYWR[Nva]RY-NH2) had an antagonist dissociation constant (Kb) in test [4] of 0.32 µM. Besides, the Ki in [5] was determined as 0.0053 µM; in test [6], 0.22 µM; in test [7], 1.05 µM; in test [8], 0.25 µM. For the same compound, the figures for the Selectivity ratio (in the test filed under Homo sapiens [1]; in the test listed under Homo sapiens [2]; in test [3]) were 50, 200 and 50, respectively. The compound also gave a concentration for a half-maximal effect (EC50) in [9] of 0.29 µM.
Turning to `CCC[C@H](NC(=O)[C@H](CCCN=C(N)N)NC(=O)[C@H](Cc1c[nH]c2ccccc12)NC(=O)[C@@H](N)CC[C@H](N)C(=O)N[C@@H](Cc1c[nH]c2ccccc12)C(=O)N[C@@H](CCCN=C(N)N)C(=O)N[C@@H](CCC)C(=O)N[C@@H](CCCN=C(N)N)C(=O)N[C@@H](Cc1ccc(O)cc1)C(N)=O)C(=O)N[C@@H](CCCN=C(N)N)C(=O)N[C@@H](Cc1ccc(O)cc1)C(N)=O`, the inhibitory constant (Ki) in [5] was determined as 0.0042 µM; in test [6], 0.14 µM; in [7], 0.36 µM; in [8], 0.33 µM. Besides, the Selectivity ratio in the test filed under Homo sapiens [1] worked out at 34; in the test filed under Homo sapiens [2], 85; in [3] it was 78. In test [9], this compound had an EC50 of 0.46 µM.
Turning to `CCC[C@H](NC(=O)[C@H](CCCN=C(N)N)NC(=O)[C@H](Cc1c[nH]c2ccccc12)NC(=O)[C@@H](N)CCC[C@H](N)C(=O)N[C@@H](Cc1c[nH]c2ccccc12)C(=O)N[C@@H](CCCN=C(N)N)C(=O)N[C@@H](CCC)C(=O)N[C@@H](CCCN=C(N)N)C(=O)N[C@@H](Cc1ccc(O)cc1)C(N)=O)C(=O)N[C@@H](CCCN=C(N)N)C(=O)N[C@@H](Cc1ccc(O)cc1)C(N)=O` (stereo in doubt; 2A) [listing 1 of 2 here], the values for the Selectivity ratio (in the test listed under Homo sapiens [1]; in the test filed under Homo sapiens [2]; in [3]) were 30, 70 and 500, respectively.
Turning to `CCC[C@H](NC(=O)[C@H](CCCN=C(N)N)NC(=O)[C@H](Cc1c[nH]c2ccccc12)NC(=O)[C@@H](N)CCC[C@H](N)C(=O)N[C@@H](Cc1c[nH]c2ccccc12)C(=O)N[C@@H](CCCN=C(N)N)C(=O)N[C@@H](CCC)C(=O)N[C@@H](CCCN=C(N)N)C(=O)N[C@@H](Cc1ccc(O)cc1)C(N)=O)C(=O)N[C@@H](CCCN=C(N)N)C(=O)N[C@@H](Cc1ccc(O)cc1)C(N)=O` (stereo in doubt; 2A) [listing 2 of 2 here], the Ki in test [5] turned out to be 0.0043 µM; in test [6], 0.12 µM; in test [7], 0.31 µM; in test [8] it was 2.16 µM. In addition, a half-maximal effect in [9] (EC50) was put at 0.2 µM.
`CCC[C@H](NC(=O)[C@H](CCCNC(=N)N)NC(=O)[C@H](Cc1c[nH]c2ccccc12)NC(=O)[C@@H](N)CSSC[C@H](N)C(=O)N[C@@H](Cc1c[nH]c2ccccc12)C(=O)N[C@@H](CCCNC(=N)N)C(=O)N[C@@H](CCC)C(=O)N[C@@H](CCCNC(=N)N)C(=O)N[C@@H](Cc1ccc(O)cc1)C(N)=O)C(=O)N[C@@H](CCCNC(=N)N)C(=O)N[C@@H](Cc1ccc(O)cc1)C(N)=O` (I: H-CWR[Nva]RY-NH2 / II: H-CWR[Nva]RY-NH2; disulfide I:1-II:1): the Ki was 0.03 µM in [5], 0.34 µM in test [6] and above 3 µM in test [7]. In test [9], this compound returned an EC50 of 0.57 µM.
With `CCC[C@H](NC(=O)[C@H](CCCN=C(N)N)NC(=O)[C@H](Cc1c[nH]c2ccccc12)NC(=O)[C@@H](N)CCCC[C@H](N)C(=O)N[C@@H](Cc1c[nH]c2ccccc12)C(=O)N[C@@H](CCCN=C(N)N)C(=O)N[C@@H](CCC)C(=O)N[C@@H](CCCN=C(N)N)C(=O)N[C@@H](Cc1ccc(O)cc1)C(N)=O)C(=O)N[C@@H](CCCN=C(N)N)C(=O)N[C@@H](Cc1ccc(O)cc1)C(N)=O` (stereo in doubt; 4A) [listing 2 of 2 here], the Ki in test [5] is 0.0041 µM; in test [6] it was 0.09 µM; in [7] it was 0.39 µM; in [8], 0.12 µM. The compound further yielded a concentration giving a half-maximal response (EC50) in test [9] of 0.43 µM.
Turning to `CCC[C@H](NC(=O)[C@H](CCCN=C(N)N)NC(=O)[C@H](Cc1c[nH]c2ccccc12)NC(=O)[C@@H](N)CSSC[C@H](N)C(=O)N[C@@H](Cc1c[nH]c2ccccc12)C(=O)N[C@@H](CCCN=C(N)N)C(=O)N[C@@H](CCC)C(=O)N[C@@H](CCCN=C(N)N)C(=O)N[C@@H](Cc1ccc(O)cc1)C(N)=O)C(=O)N[C@@H](CCCN=C(N)N)C(=O)N[C@@H](Cc1ccc(O)cc1)C(N)=O` (I: H-CWR[Nva]RY-NH2 / II: H-CWR[Nva]RY-NH2; disulfide I:1-II:1), the antagonist equilibrium constant (Kb) in [4] amounted to 1.73 µM. The compound also had an inhibitory constant (Ki) in test [8] of 0.77 µM. The Selectivity ratio came to 10 in the test filed under Homo sapiens [1], 110 in the test filed under Homo sapiens [2] and 30 in [3].
With `CCC[C@H](NC(=O)[C@H](CCCN=C(N)N)NC(=O)[C@H](Cc1c[nH]c2ccccc12)NC(=O)[C@@H](N)CCC[C@H](N)C(=O)N[C@@H](Cc1c[nH]c2ccccc12)C(=O)N[C@@H](CCCN=C(N)N)C(=O)N[C@@H](CCC)C(=O)N[C@@H](CCCN=C(N)N)C(=O)N[C@@H](Cc1ccc(O)cc1)C(N)=O)C(=O)N[C@@H](CCCN=C(N)N)C(=O)N[C@@H](Cc1ccc(O)cc1)C(N)=O` (stereo in doubt; 2B) [listing 2 of 2 here], the inhibition constant (Ki) in test [5] stood at 0.0041 µM; in [6], 0.14 µM; in [7] it was 0.26 µM; in test [8] it was 2.28 µM. For the same compound, a half-maximal response in test [9] (EC50) required 0.22 µM.

One may read the Kb as the equilibrium dissociation constant of an antagonist, usually derived from a functional assay. One may read the Ki as a dissociation constant, usually derived from enzyme kinetics or from competition with a known ligand. Read a low Ki as a stronger hold on the target. The term EC50 denotes the concentration at which the effect is half-maximal. Low values mean a more potent agent, high ones a less potent agent.
